# Measurements taken from ChEMBL document CHEMBL5346861, “Designing quinoline-isoniazid hybrids as potent anti-tubercular agents inhibiting mycolic acid biosynthesis” (Eur J Med Chem, 2022).
# Activity calls are given as the source filed them. The rule behind the calls is not given here.
# Columns and labels:
# [1] = tested on: Mycobacterium tuberculosis; experiment: Antimycobacterial activity against Mycobacterium tuberculosis mc2 6230 assessed as inhibition of bacterial growth measured after 7 days by broth dilution method; format: functional; conditions: mc2 6230, 168 h, time 7 day
# Method in brief: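 Pantothenate auxotroph carrying empty pMV261. 2-fold serial dilutions, 37 °C, no agitation, 7 days. MIC99 is the lowest concentration with no turbidity change. DMSO vehicle control.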
# [2] = tested on: Mycobacteroides abscessus; experiment: Antimycobacterial activity against Mycobacterium abscessus CIP104536 smooth variant assessed as inhibition of bacterial growth measured after 4 days by broth dilution method; format: functional; conditions: CIP104536, 96 h, time 4 day
# Method in brief: (§1)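 MIC99 by CLSI broth 2-fold serial dilution in CaMHB. Inoculum 5.10⁶ CFU/mL. Incubated at 30 °C and read by turbidity after 4 days. DMSO vehicle control, INH reference.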
# [3] = tested on: Mycobacterium tuberculosis; experiment: Inhibition of mycolic acid biosynthesis in Mycobacterium tuberculosis mc2 6230 assessed as decrease in methoxy-mycolic acid incubated for 15 mins followed by 14C-labeled acetate addition measured after 7 hrs by TLC analysis; format: functional, organism-based; conditions: time 435.0 min
# [4] = tested on: Mycobacterium tuberculosis; experiment: Inhibition of mycolic acid biosynthesis in Mycobacterium tuberculosis mc2 6230 assessed as decrease in alpha-mycolic acid incubated for 15 mins followed by 14C-labeled acetate addition measured after 7 hrs by TLC analysis; format: functional, organism-based; conditions: time 435.0 min
# [5] = tested on: Mycobacterium marinum; experiment: Antimycobacterial activity against Mycobacterium marinum M strain assessed as inhibition of bacterial growth measured after 6 days by broth dilution method; format: functional; conditions: 144 h, time 6 day
# Method in brief: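 MIC99 by 2-fold serial broth dilution in 7H9 with 10% OADC and 0.025% tyloxapol. Inoculum 5.10⁶ CFU/mL. Incubated without agitation at 30 °C, scored for no turbidity change after 6 days. DMSO vehicle control.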
# [6] = tested on: Mycobacteroides abscessus; experiment: Antimycobacterial activity against Mycobacterium abscessus CIP104536 rough variant assessed as inhibition of bacterial growth measured after 4 days by broth dilution method; format: functional; conditions: CIP104536, 96 h, time 4 day; method in brief: as §1
# [7] = tested on: Mycobacterium tuberculosis; experiment: Inhibition of mycolic acid biosynthesis in Mycobacterium tuberculosis mc2 6230 assessed as decrease in keto-mycolic acid incubated for 15 mins followed by 14C-labeled acetate addition measured after 7 hrs by TLC analysis; format: functional, organism-based; conditions: time 435.0 min
# [8] = Selectivity index, […] Mycobacterium abscessus CIP104536 smooth variant to CC50 for cytotoxicity against human THP-1 cells; format: toxicity, cell-based; conditions: read-out: Selectivity Index
# [9] = tested on: Mycobacterium tuberculosis; experiment: Antimycobacterial activity against Mycobacterium tuberculosis mc2 6230 assessed as reduction in log10 CFU at 20 times of MIC measured after 6 days by time-killing kinetics assay; format: functional; conditions: time 6 day
# Method in brief: (§2)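 Exposed to 1x, 5x or 20x MIC at 37 °C for up to 6 days. Serial dilutions plated on 7H10/OADC/pantothenate and colonies counted after 3 weeks. Mean of four independent experiments in technical triplicate, with SD. DMSO negative control.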
# [10] = Selectivity index, […] Mycobacterium tuberculosis H37Rv to CC50 for cytotoxicity against human THP-1 cells; format: toxicity, cell-based; conditions: read-out: Selectivity Index
# [11] = Selectivity index, […] Mycobacterium marinum M strain to CC50 for cytotoxicity against human THP-1 cells; format: toxicity, cell-based; conditions: read-out: Selectivity Index
# [12] = tested on: Mycobacterium tuberculosis; experiment: Antimycobacterial activity against Mycobacterium tuberculosis mc2 6230 assessed as inhibition of bacterial growth at 1 ug/ml measured after 7 days by broth dilution method; format: functional, organism-based; conditions: dose 1.0 µg/ml, time 7.0 day
# [13] = tested on: Vero; experiment: Cytotoxicity against African green monkey Vero cells assessed as reduction in cell viability measured after 24 hrs by resazurin staining based analysis; format: toxicity; conditions: chlorocebus sabaeus
# Method in brief: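 Vero cells in RPMI 1640 with 10% FCS, 2×10^4 cells/well, adhered overnight at 37 °C and 5% CO₂. Compounds added at 100 to 0.78 µg/mL for 24 hrs. 10% resazurin added for 4 hrs, fluorescence read at ex 540/em 590 nm.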
# [14] = tested on: Mycobacterium tuberculosis; experiment: Antimycobacterial activity against Mycobacterium tuberculosis mc2 6230 assessed as reduction in log10 CFU at 5 times of MIC measured after 3 days by time-killing kinetics assay; format: functional; conditions: time 3 day; method in brief: as §2
# [15] = tested on: Mycobacterium tuberculosis; experiment: Antimycobacterial activity against Mycobacterium tuberculosis mc2 6230 assessed as reduction in log10 CFU at 1 time of MIC measured after 6 days by time-killing kinetics assay; format: functional, organism-based; conditions: time 6.0 day; method in brief: as §2
# [16] = Cytotoxicity against human THP-1 cells assessed as reduction in cell viability measured after 72 hrs by resazurin staining based analysis; format: toxicity
# Method in brief: (§3)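 THP-1 monocytes differentiated with 20 ng/mL PMA for 48 hrs at 1×10^5 cells/well. Compounds added by serial dilution from 100 µg/mL for 24 or 72 hrs at 37 °C and 5% CO₂. Resazurin 10% for 4 hrs, fluorescence at ex 540/em 590 nm. Mean of three independent experiments in triplicate. INH and RFB reference drugs.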
# [17] = Cytotoxicity against human THP-1 cells assessed as reduction in cell viability measured after 24 hrs by resazurin staining based analysis; format: toxicity; method in brief: as §3
# [18] = Selectivity index, […] Mycobacterium abscessus CIP104536 rough variant to CC50 for cytotoxicity against human THP-1 cells; format: toxicity, cell-based; conditions: read-out: Selectivity Index
# [19] = tested on: Mycobacterium tuberculosis; experiment: Antimycobacterial activity against Mycobacterium tuberculosis H37Rv assessed as inhibition of bacterial growth; format: functional
# [20] = tested on: Mycobacterium tuberculosis; experiment: Inhibition of mycolic acid biosynthesis in Mycobacterium tuberculosis mc2 6230 assessed as decrease in keto-mycolic acid at 1.25 ug/ml incubated for 15 mins followed by 14C-labeled acetate addition measured after 7 hrs by TLC analysis; format: functional, organism-based; conditions: dose 1.25 µg/ml, time 435.0 min
# [21] = tested on: Mycobacterium tuberculosis; experiment: Inhibition of mycolic acid biosynthesis in Mycobacterium tuberculosis mc2 6230 assessed as decrease in alpha-mycolic acid at 1.25 ug/ml incubated for 15 mins followed by 14C-labeled acetate addition measured after 7 hrs by TLC analysis; format: functional, organism-based; conditions: dose 1.25 µg/ml, time 435.0 min
# [22] = tested on: Mycobacterium tuberculosis; experiment: Inhibition of mycolic acid biosynthesis in Mycobacterium tuberculosis mc2 6230 assessed as decrease in methoxy-mycolic acid at 1.25 ug/ml incubated for 15 mins followed by 14C-labeled acetate addition measured after 7 hrs by TLC analysis; format: functional, organism-based; conditions: dose 1.25 µg/ml, time 435.0 min
# [23] = tested on: Mycobacterium tuberculosis; experiment: Inhibition of fatty acid methyl esters production in Mycobacterium tuberculosis mc2 6230 incubated for 15 mins followed by 14C-labeled acetate addition measured after 7 hrs by TLC analysis; format: functional; conditions: time 435.0 min
smiles,measurement,setting,value
COc1cc(C=O)ccc1OCc1cn(-c2ccnc3cc(Cl)ccc23)nn1,MIC,[1],> 200 µg/mL
O=Cc1ccc(OCc2cn(CCNc3ccnc4cc(Cl)ccc34)nn2)cc1,MIC,[1],> 200 µg/mL
NNC(=O)c1ccncc1 [ISONIAZID],MIC,[2],> 200 µg/mL
same,inhibition,[3],Dose-Dependent Effect
same,inhibition,[4],Dose-Dependent Effect
same,MIC,[1],0.05 µg/mL
same,MIC,[5],25 µg/mL
same,MIC,[6],> 200 µg/mL
same,inhibition,[7],Dose-Dependent Effect
COc1cc(/C=N/NC(=O)c2cnccn2)ccc1OCc1cn(CCNc2ccnc3cc(Cl)ccc23)nn1,MIC,[1],> 200 µg/mL
COc1cc(C=O)ccc1OCc1cn(CCCNc2ccnc3cc(Cl)ccc23)nn1,MIC,[1],> 200 µg/mL
COc1cc(/C=N/NC(=O)c2cccnc2)ccc1OCc1cn(-c2ccnc3cc(Cl)ccc23)nn1,MIC,[1],> 200 µg/mL
O=C(N/N=C/c1ccc(OCc2cn(-c3ccnc4cc(Cl)ccc34)nn2)cc1)c1ccncc1,selectivity ratio,[8],> 200
same,Activity,[9],~3 log10CFU/ml
same,MIC,[2],> 200 µg/mL
same,selectivity ratio,[10],> 200
same,selectivity ratio,[11],> 200
same,Activity,[12],Active
same,MIC,[1],0.25 µg/mL
same,Activity,[13],Non-Toxic
same,MIC,[5],> 200 µg/mL
same,MIC,[6],> 200 µg/mL
same,Activity,[14],2 log10CFU/ml
same,Activity,[15],Active
same,CC50 at 72 h,[16],> 100 µg/mL
same,CC50 at 24 h,[17],> 100 µg/mL
same,selectivity ratio,[18],> 200
COc1cc(/C=N/NC(=O)c2cnccn2)ccc1OCc1cn(-c2ccnc3cc(Cl)ccc23)nn1,MIC,[1],> 200 µg/mL
COc1cc(/C=N/NC(=O)c2cccnc2)ccc1OCc1cn(CCCNc2ccnc3cc(Cl)ccc23)nn1,MIC,[1],> 200 µg/mL
CC(C)c1ccc(-c2nc(CN3CCN(c4ccnc5cc(Cl)ccc45)CC3)no2)cc1,MIC,[19],1.11 µM
O=C(N/N=C/c1ccccc1-n1cc(CN2CCN(c3ccnc4cc(Cl)ccc34)CC2)nn1)c1cnccn1,MIC,[1],> 200 µg/mL
O=C(N/N=C/c1ccc(OCc2cn(CCCNc3ccnc4cc(Cl)ccc34)nn2)cc1)c1cnccn1,MIC,[1],> 200 µg/mL
O=C(N/N=C/c1ccccc1-n1cc(CN2CCN(c3ccnc4cc(Cl)ccc34)CC2)nn1)c1ccncc1,Activity,[9],~3 log10CFU/ml
same,MIC,[2],> 200 µg/mL
same,inhibition,[3],Dose-Dependent Effect
same,inhibition,[4],Dose-Dependent Effect
same,inhibition,[20],Active
same,Activity,[12],Active
same,MIC,[1],0.25 µg/mL
same,inhibition,[21],Active
same,inhibition,[22],Active
same,inhibition,[23],inactive
same,MIC,[5],50 µg/mL
same,MIC,[6],> 200 µg/mL
same,inhibition,[7],Dose-Dependent Effect
same,Activity,[14],2 log10CFU/ml
same,Activity,[15],Active
same,CC50 at 72 h,[16],18 µg/mL
same,CC50 at 24 h,[17],13 µg/mL
O=C(N/N=C/c1ccccc1-n1cc(CN2CCN(c3ccnc4cc(Cl)ccc34)CC2)nn1)c1cccnc1,MIC,[1],> 200 µg/mL
O=C(N/N=C/c1ccc(OCc2cn(CCNc3ccnc4cc(Cl)ccc34)nn2)cc1)c1ccncc1,Activity,[9],~3 log10CFU/ml
same,MIC,[2],> 200 µg/mL
same,Activity,[12],Active
same,MIC,[1],0.5 µg/mL
same,Activity,[13],Non-Toxic
same,MIC,[5],200 µg/mL
same,MIC,[6],> 200 µg/mL
same,Activity,[14],2 log10CFU/ml
same,Activity,[15],Active
same,CC50 at 72 h,[16],34 µg/mL
same,CC50 at 24 h,[17],> 100 µg/mL
O=C(N/N=C/c1ccccc1)c1ccncc1 [N'-BENZYLIDENE ISONICOTINOHYDRAZIDE],MIC,[19],0.05 µg/mL
